# Measured values from ChEMBL document CHEMBL5036380, “New Highly Potent NLRP3 Inhibitors: Furanochalcone Velutone F Analogues” (ACS Med Chem Lett, 2022).
# Activity calls are given as the source filed them. The rule behind the calls is not given here.
# Experiments:
# [1] = system: THP-1; assay: Antiinflammatory activity in human THP-1 cells assessed as inhibition of LPS-induced IL-1beta secretion in LPS stimulation for 3 hrs followed by pretreatment at 2uM for 40 min before induced with nigericin for 40 min measured by ELISA; format: functional; conditions: for inhibition at 2 µM: THP-1, 1.333 h, time 80 min; for inhibition: time 80.0 min
# How it was run: (§1)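 THP-1 cells (2 × 10^5 cells/mL) differentiated with PMA (100 ng/mL) for 24 h. Next day, primed with LPS (1 μg/mL) for 3 h, then compound for 40 min, then nigericin (10 μM) for 40 min. IL-1β in supernatant measured by ELISA; % inhibition as mean ± SD of three independent experiments. The single-concentration screen used 2 μM.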
# [2] = system: THP-1; assay: Cytotoxicity against human THP-1 cells assessed as reduction in cell viability at 0.05 to 6.4 uM measured after 90 mins by CCK8 assay; format: cell-based; conditions: thp-1, 1.5 h, dose 0.05-6.4 µM
# How it was run: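 THP-1 cells preincubated with compound (0.05–6.4 μM) for 1.5 h; viability read by CCK8 assay.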
# [3] = system: THP-1; assay: Antiinflammatory activity in human THP-1 cells assessed as inhibition of LPS-induced IL-1beta secretion in LPS stimulation for 3 hrs followed by pretreatment for 40 min before induced with nigericin for 40 min measured by ELISA; format: functional; conditions: time 80 min; 1.333 h; how it was run: as §1
# [4] = system: Spleen; assay: Downregulation of IL-1beta level in spleen of LPS treated C57BL/6J mouse at 10 mg/kg, iv measured after 6 hrs by ELISA
Compound,inhibition at 2 µM [1],inhibition [1],other results
COc1c(/C=C/C(=O)c2ccc(Cl)cn2)cc(OC)c2occc12,20.3%,–,–
COc1cc(-c2cc(F)cc(F)c2)c(OC)cc1/C=C/C(=O)c1ccc(F)cc1,–,inactive,–
COc1c(/C=C/C(=O)c2ccccc2N)cc(OC)c2occc12,19.8%,–,–
COc1c(/C=C/C(=O)Nc2ccccc2)cc(OC)c2occc12,7.4%,–,–
COc1c(C(=O)/C=C/c2ccccc2)cc(OC)c2occc12,15.5%,–,–
COc1c(/C=C/C(=O)O)cc(OC)c2occc12,5.2%,–,–
COc1cc(-c2cccc(Cl)c2)c(OC)cc1/C=C/C(=O)c1ccc(F)cc1,–,inactive,–
COc1ccc(OC)c(/C=C/C(=O)c2ccc(F)cc2)c1,91.1%,–,–
COc1c(CCC(=O)c2cccc(C(F)(F)F)c2)cc(OC)c2occc12,–,inactive,–
COc1cncc(-c2cc(OC)c(/C=C/C(=O)c3ccc(F)cc3)cc2OC)c1,–,inactive,–
COc1c(/C=C/C(=O)c2ccccc2F)cc(OC)c2occc12,50.4%,–,–
COc1c(CCC(=O)c2ccccc2)cc(OC)c2occc12,–,inactive,–
COc1c(/C=C/C(=O)c2cccc(-c3cccs3)n2)cc(OC)c2occc12,15.9%,–,–
C=CC(=O)N(Cc1cc(OC)c2occc2c1OC)c1ccccc1,31.8%,–,–
COc1c(/C=C/C(=O)c2ccc[nH]2)cc(OC)c2occc12,10.3%,–,–
COc1cc(-c2ccccc2NS(C)(=O)=O)c(OC)cc1/C=C/C(=O)c1ccc(F)cc1,101%,–,Activity [2]: Non-Toxic; Activity [3]: 0.407 µM
COc1cc(-c2ccccc2S(C)(=O)=O)c(OC)cc1/C=C/C(=O)c1ccc(F)cc1,102%,–,Activity [2]: Non-Toxic; Activity [3]: 0.325 µM
COc1c(/C=C/C(=O)c2cccc(O)c2)cc(OC)c2occc12,60.5%,–,–
C=CC(=O)N(Cc1cc(OC)c2occc2c1OC)c1cccc(Br)n1,–,inactive,–
COc1cc(C(=O)/C=C/c2cc(OC)c3occc3c2OC)cc(OC)c1OC,42%,–,–
COc1c(/C=C/C(=O)c2cccc(-c3ccccc3)n2)cc(OC)c2occc12,15.9%,–,–
COc1c(/C=C/C(=O)c2cccc(Br)n2)cc(OC)c2occc12,67.7%,–,–
COc1c(/C=C/C(=O)c2cccc(C(F)(F)F)c2)cc(OC)c2occc12,64.7%,–,–
CC(C)(O)c1coc(S(=O)(=O)NC(=O)Nc2c3c(cc4c2CCC4)CCC3)c1,106%,–,–
COc1c(/C=C/C(=O)c2ccc(Br)cc2)cc(OC)c2occc12,50.1%,–,–
COc1c(CCC(=O)c2ccc(F)cc2)cc(OC)c2occc12,–,inactive,–
C=CC(=O)N(Cc1cc(OC)c2occc2c1OC)c1cccc(C(F)(F)F)c1,–,inactive,–

Compound,inhibition at 2 µM [1],inhibition [1],other results
COc1c(/C=C/C(=O)Nc2ccc(F)cc2)cc(OC)c2occc12,–,inactive,–
COc1c(/C=C/C(=O)c2ccc(C#N)cc2)cc(OC)c2occc12,27.6%,–,–
COc1c(/C=C/C(=O)c2cccc(C)c2)cc(OC)c2occc12,75%,–,–
COc1c(/C=C/C(=O)c2ccccn2)cc(OC)c2occc12,56.9%,–,–
COc1c(/C=C/C(=O)c2ccc(F)cc2)cc(OC)c2occc12,88.2%,–,Activity [2]: Non-Toxic; Activity [3]: 0.656 µM
COc1c(/C=C/C(=O)c2ccc(N)cc2)cc(OC)c2occc12,–,inactive,–
COc1c(CCC(=O)c2cccc(Br)n2)cc(OC)c2occc12,10.7%,–,–
COc1cc(-c2cn[nH]c2)c(OC)cc1/C=C/C(=O)c1ccc(F)cc1,–,inactive,–
COc1c(/C=C/C(=O)c2ccccc2)cc(OC)c2occc12,50.8%,–,Activity [4]: Active
COc1cc(/C=C/C(=O)c2ccc(F)cc2)c(OC)cc1C=C(C)C,–,inactive,–
COc1cc(/C=C/C(=O)c2ccc(F)cc2)c(OC)cc1C,80.6%,–,–
COc1c(/C=C/C(=O)c2cccc(F)c2)cc(OC)c2occc12,51.4%,–,–
COc1c(/C=C/C(=O)c2ccc3ccccc3n2)cc(OC)c2occc12,32.1%,–,–
COc1cc(NS(=O)(=O)C2CC2)c(OC)cc1/C=C/C(=O)c1ccc(F)cc1,24.8%,–,–
COc1c(/C=C/C(=O)c2cccc(N)c2)cc(OC)c2occc12,58.8%,–,–
COc1c(/C=C/C(=O)Nc2cccc(Br)n2)cc(OC)c2occc12,–,inactive,–
COc1c(/C=C/C(=O)c2cccc(C(F)(F)F)n2)cc(OC)c2occc12,32.4%,–,–
C=CC(=O)N(Cc1cc(OC)c2occc2c1OC)c1ccc(F)cc1,15%,–,–
COc1c(/C=C/C(=O)c2ccco2)cc(OC)c2occc12,32.8%,–,–
COc1c(/C=C/C(=O)Nc2cccc(C(F)(F)F)c2)cc(OC)c2occc12,–,inactive,–
COc1c(/C=C/C(=O)c2ccc(C(F)(F)F)cc2)cc(OC)c2occc12,50%,–,–
COc1cc(-c2ccoc2)c(OC)cc1/C=C/C(=O)c1ccc(F)cc1,38.5%,–,–
COc1c(/C=C/C(=O)C2CC2)cc(OC)c2occc12,8.7%,–,–
COc1cc(-c2ccccc2C)c(OC)cc1/C=C/C(=O)c1ccc(F)cc1,–,inactive,–
COc1cc(-c2ccsc2)c(OC)cc1/C=C/C(=O)c1ccc(F)cc1,–,inactive,–
COc1cc(NS(C)(=O)=O)c(OC)cc1/C=C/C(=O)c1ccc(F)cc1,–,inactive,–
